From ChEMBL document CHEMBL1649583 (Antimicrob Agents Chemother, 2009) come the findings set out here.

The nature of series [1]: Elimination rate constant in human adults with pulmonary tuberculosis at 600 mg administered twice daily for 7 days. The series is classed as ADME, organism-based. As to conditions: in vivo. The gist of the method:
(§1)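 Plasma was drawn at steady state, predose and at 1, 2, 4, 8, 12, 18 and 24 h, and stored at -80°C. Assay was validated HPLC with 0.5–30 μg/ml standards. A one-compartment population model (NPAG) gave median individual Bayesian estimates; other parameters came from standard equations.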

The nature of series [2]: Cmax in human adults with pulmonary tuberculosis at 600 mg administered once daily for 5 days. Conditions: in vivo. The class given is ADME, organism-based. Details: dose 600 mg. The gist of the method: as §1
Series [3] can be described thus: Elimination half life in human adults with pulmonary tuberculosis at 600 mg administered twice daily for 7 days. Conditions: in vivo, read-out: beta t1/2 (converted). The series is classed as ADME, organism-based. The method in brief:
as §1

For series [4], the system named is Mycobacterium tuberculosis. Briefly: Antimicrobial activity against Mycobacterium tuberculosis in human adults with pulmonary tuberculosis at 600 mg administered twice for 7 days. As to conditions: 168 h. The class given is functional.
A short description of series [5]: Elimination half life in human adults with pulmonary tuberculosis at 600 mg administered daily for 7 days. The class given is ADME, organism-based. Conditions: in vivo, read-out: beta t1/2 (converted). The gist of the method:
as §1

A short description of series [6]: Cmax in human adults with pulmonary tuberculosis at 600 mg administered twice daily for 7 days. Also noted: dose 600 mg. The class given is ADME, organism-based. Conditions: in vivo. The method in brief:
as §1

The test system of series [7] is Homo sapiens. Briefly: Absorption rate constant in human adults with pulmonary tuberculosis at 600 mg administered daily for 7 days. The series is classed as ADME, organism-based. As to conditions: in vivo, 168 h. The method in brief:
(§2)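 Adults with pulmonary TB (once daily n=10, twice daily n=9) fasted overnight before the fifth morning dose. Plasma was drawn at steady state predose and 1, 2, 4, 8, 12, 18 and 24 h after dosing, stored at -80°C, and assayed by validated HPLC (standards 0.5–30 μg/ml). ka comes from a one-compartment NPAG population model fitted per regimen, reported as the median of individual Bayesian estimates.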

Series [8] can be described thus: fT>MIC in human adults with pulmonary tuberculosis at 600 mg administered twice daily for 5 days. The series is classed as functional. The gist of the method:
(§3)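 Steady-state plasma profiles after the fifth 600 mg dose, given once or twice daily, were fitted with a one-compartment population model. Concentrations were corrected to free drug assuming 31% protein binding. MIC came from each patient's pretreatment sputum isolate, tested by Bactec 460 and on Middlebrook 7H-10 agar. The result is the percent of the dosing interval with free drug above MIC.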

For series [9], the system named is Homo sapiens. Briefly: Absorption rate constant in human adults with pulmonary tuberculosis at 600 mg administered twice daily for 7 days. As to conditions: in vivo, 168 h. The class given is ADME, organism-based. The gist of the method: as §2
Series [10] can be described thus: Cmax in human adults with pulmonary tuberculosis at 600 mg administered daily for 7 days. The series is classed as ADME, organism-based. Details: dose 600 mg. Conditions: in vivo. The method in brief:
as §1

A short description of series [11]: Tmax in human adults with pulmonary tuberculosis at 600 mg administered twice daily for 7 days. The class given is ADME, organism-based. As to conditions: in vivo. The gist of the method: as §1
For series [12], the system named is Mycobacterium tuberculosis. In words: Antimicrobial activity against Mycobacterium tuberculosis in human adults with pulmonary tuberculosis at 600 mg administered daily for 7 days. The class given is functional. Conditions: 168 h.
The nature of series [13]: Apparent oral clearance in human adults with pulmonary tuberculosis at 600 mg administered twice daily for 7 days. The series is classed as ADME, organism-based. As to conditions: in vivo. The gist of the method:
as §1

Series [14] in a line: Elimination rate constant in human adults with pulmonary tuberculosis at 600 mg administered daily for 7 days. The class given is ADME, organism-based. As to conditions: in vivo. The method in brief: as §1
Series [15] is described as follows: Apparent oral clearance in human adults with pulmonary tuberculosis at 600 mg administered daily for 7 days. The class given is ADME, organism-based. As to conditions: in vivo. The gist of the method:
as §1

Series [16] in a line: Tmax in human adults with pulmonary tuberculosis at 600 mg administered daily for 7 days. The series is classed as ADME, organism-based. Conditions: in vivo. The method in brief:
as §1

A short description of series [17]: Cmax in human adults with pulmonary tuberculosis at 600 mg administered twice daily for 5 days. Conditions: in vivo. Also noted: dose 600 mg. The class given is ADME, organism-based. The gist of the method: as §1
A short description of series [18]: fT>MIC in human adults with pulmonary tuberculosis at 600 mg administered once daily for 5 days. The class given is functional. The method in brief:
as §3

In brackets after ≈: the same amount, converted by molar mass.

Usually Cmax stands for the peak of the concentration-time curve. Usually MIC stands for the least concentration at which growth counts as inhibited. For orientation: Tmax means the time at which the peak concentration occurs. The CL/F is the apparent clearance, not corrected for the fraction that reaches the circulation. Turning to `CC(=O)NC[C@H]1CN(c2ccc(N3CCOCC3)c(F)c2)C(=O)O1` [LINEZOLID], the k el at 168 h in [1] and in [14] was 5.56e-05 s⁻¹ throughout. Besides, the Cmax in series [2] came to 10300 ng/mL; in [6], 19400 ng/mL; in series [10], 14900 ng/mL; in [17], 13400 ng/mL. The half-life in [3] was 4.6 h; in series [5] it was 2.9 h. For the same compound, the results for the minimum inhibitory concentration (MIC) in series [4] and in series [12] were 0.5 µg/mL (≈ 1.48 µM) and 1 µg/mL (≈ 2.96 µM), respectively. Besides, the ka was 1.5 h⁻¹ in [7] and 2.7 h⁻¹ in series [9]. The results for the “fT>MIC” value in series [8] and in [18] were 100% and 62.8%, respectively. For the same compound, the results for the time of peak concentration (Tmax) in [11] and in [16] were 1 h and 1.5 h, respectively. Moreover, the CL/F in series [13] is 80 mL/min; in [15], 118 mL/min.
